# Experimental data pooled from the literature.
# Protocols differ between the studies behind these lines.
# Observed: enzyme activity
# Mode: inhibitor
# HDAC1: Histone deacetylase 1 (HDAC1, Homo sapiens, UniProt Q13547)
# PARP10: Protein mono-ADP-ribosyltransferase PARP10 (PARP10, Homo sapiens, UniProt Q53GL7)
Compound,target,test,IC50
COc1ccc(N(Cc2csc(-c3ccccc3Br)n2)C(=O)CCCCCC(=O)NO)cc1,HDAC1,,1.3 nM
Nc1nc2c(ncn2[C@H]2CC[C@@H](COP(=O)(O)OP(=O)(O)OP(=O)(O)O)O2)c(=O)[nH]1,"TERT (Tribolium castaneum, UniProt Q0QHL8)",fluorescence,550 nM
O=c1[nH]c2c(nnn2C2CCCCC2)c2ccccc12,PARP10,,> 10000 nM
COc1ccc(N(Cc2nc(-c3ccccc3)cs2)C(=O)CCCCCC(=O)NO)cc1,HDAC1,,1.6 nM
CCCCCn1nnc2c3ccccc3c(=O)[nH]c21,PARP10,,182 nM
COc1ccc(N(Cc2nc(-c3ccc(Br)cc3)cs2)C(=O)CCCCCC(=O)NO)cc1,HDAC1,,3.6 nM
Nc1ccccc1NC(=O)c1ccc(Cn2cnc3c(Nc4ccc(Cl)cc4)ncnc32)cc1,HDAC1,fluorescence,14.1 nM
c1ccc2c(-c3cnn4cc(-c5ccc(N6CCNCC6)cc5)cnc34)ccnc2c1,"TGF-beta receptor type-2 (TGFBR2, Homo sapiens, UniProt P37173)",,89.7 nM
Clc1ccc(Nc2ccncc2)cc1Cl,"Uracil-DNA glycosylase (UNG, Homo sapiens, UniProt P13051)",,> 99000 nM
Cc1ccccc1Cn1nnc2c3ccc(F)cc3c(=O)[nH]c21,PARP10,,> 10000 nM
CC(C)COc1ccc(N(Cc2nc(-c3ccccc3)cs2)C(=O)CCCCCC(=O)NO)cc1,HDAC1,,2.6 nM
Cc1ccc(Cn2cc(-c3ccccc3C(N)=O)nn2)cc1,PARP10,,> 10000 nM
O=C(NO)c1ccc(Cn2cnc3c(Nc4ccc(F)c(Cl)c4)ncnc32)cc1,HDAC1,fluorescence,341 nM
CCCCn1c(=O)c2cc(F)ccc2c2nnn(Cc3ccc(C)cc3)c21,PARP10,,> 10000 nM
O=c1cc(-c2ccccc2)oc2cc(O)c(O)c(O)c12,"Seed linoleate 13S-lipoxygenase-1 (Glycine max, UniProt P08170)",,6360 nM
NC/C(=C\F)COc1cccc(Cn2c(=S)[nH]c(=O)c3[nH]cnc32)c1,"Protein-lysine 6-oxidase (Homo sapiens, UniProt P28300)",,> 30000 nM
COc1ccc(N(Cc2csc(-c3ccc(C)cc3)n2)C(=O)CCCCCC(=O)NO)cc1,HDAC1,,0.8 nM
O=C(NO)c1ccc(Cn2cnc3c(Nc4cccc([N+](=O)[O-])c4)ncnc32)cc1,HDAC1,fluorescence,148 nM
O=c1[nH]c2c(nnn2Cc2ccccc2C(F)(F)F)c2ccccc12,PARP10,,> 10000 nM
Cc1ccc(S(=O)(=O)[N](Nc2ccc([N+](=O)[O-])cc2[N+](=O)[O-])[Sn]([Cl])[Cl])cc1,"Polyunsaturated fatty acid 5-lipoxygenase (ALOX5, Homo sapiens, UniProt P09917)",,1520 nM
COc1ccc(Nc2ncnc3c2ncn3Cc2ccc(C(=O)NO)cc2)cc1,"Histone deacetylase 8 (HDAC8, Homo sapiens, UniProt Q9BY41)",,112 nM
COc1ccc(N(Cc2csc(-c3ccc(Cl)cc3)n2)C(=O)CCCCCC(=O)NO)cc1,HDAC1,,1 nM
O=C(CCCCc1ccc(CO)cc1)C(F)(F)C(F)(F)F,"Cytosolic phospholipase A2 (PLA2G4A, Homo sapiens, UniProt P47712)",,121000 nM
COc1ccc(N(Cc2csc(-c3ccccc3Cl)n2)C(=O)CCCCCC(=O)NO)cc1,HDAC1,,2.1 nM
O=c1[nH]c2c(nnn2Cc2c(F)c(F)c(F)c(F)c2F)c2ccc(F)cc12,PARP10,,> 10000 nM
